{
  "source": "PubChem BioAssay AID651999",
  "about": "(Sanford-Burnham Center for Chemical Genomics, 2013)",
  "note": "The campaign covered roughly 360,000 compounds. About 1,400 (0.39%) were called active. Many of the other results were omitted from the sample, so actives are more common in it than they were. Unmarked numbers belong to inactive results.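 How the source made its calls: active means pattern-corrected inhibition above about 35%, with an unprinted fluorescence ratio check between 0.5 and 1.5 (limit read from the data, passing the limit was not always enough); inactive means the rest.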",
  "data": [
    {"biological_target": "COP9 signalosome complex subunit 5 (Homo sapiens) (UniProt Q92905)", "sequence (Q92905 whole entry, looked up, one chain of several)": "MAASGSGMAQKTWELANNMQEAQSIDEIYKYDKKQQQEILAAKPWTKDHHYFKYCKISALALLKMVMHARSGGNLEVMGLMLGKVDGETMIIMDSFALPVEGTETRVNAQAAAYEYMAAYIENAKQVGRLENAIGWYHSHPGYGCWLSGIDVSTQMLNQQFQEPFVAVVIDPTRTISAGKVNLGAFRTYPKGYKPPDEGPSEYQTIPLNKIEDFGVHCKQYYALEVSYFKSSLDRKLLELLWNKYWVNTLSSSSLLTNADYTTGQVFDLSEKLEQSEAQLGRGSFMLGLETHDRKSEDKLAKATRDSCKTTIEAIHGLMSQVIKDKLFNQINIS", "assay": "CSN5 deneddylase inhibitors on cullin-RING ligase – biochemical, fluorescence polarization, uHTS, primary screen (AID 651999);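 further: 0% = enzyme with substrate and 100% = substrate without enzyme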", "conditions": "Purified CSN, SCF-Nedd8-OG deneddylation, at 12.5 µM, active compounds read high", "in_short": "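Test system: Human Csn5 produced in HEK293T cells | Compound: 12.5 µM single point | Times: 90 min, room temperature | Signal: Fluorescence polarization readout | Read-out basis: % inhibition of substrate cleavage by Csn5 | Controls: no-enzyme wells high, enzyme-with-substrate wells low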", "values": [
      {"smiles": "COc1ccc(S(=O)(=O)N2CCN(CC(=O)N3c4ccccc4CC3C)CC2)cc1OC", "note": "(stereo not drawn)", "inhibition": "18.4%"},
      {"smiles": "O=C(C1CCN(C2CCN(Cc3ccc4cc(F)ccc4n3)CC2)CC1)N1CCCC1", "inhibition": "1%"},
      {"smiles": "CCN(CC)C(=O)CSc1nnc(-c2ccc(S(=O)(=O)NCc3ccccc3Cl)cc2)o1", "inhibition": "-2.99%"},
      {"smiles": "CC/C(Cc1ccccc1)=N/NC(=O)CCn1nnc2ccccc21", "inhibition": "1.26%"},
      {"smiles": "C#CCOCCOCCOCCNc1nc(N2CCN(C(=O)C([C@@H](C)O)n3cc([C@@H](N)CCCCN)nn3)CC2)nc(N2CCN(C(=O)[C@H](CCCCN)n3cc(CN)nn3)CC2)n1", "note": "(stereo partly drawn)", "inhibition": "37% (active)"},
      {"smiles": "COc1ccc(OC)c(CNC(=O)CCc2nc(-c3cccs3)no2)c1", "inhibition": "2.31%"},
      {"smiles": "Cc1ccc(OCCNC(=O)c2cccc(S(=O)(=O)N3CCN(Cc4ccccc4)CC3)c2)cc1", "inhibition": "-1.93%"},
      {"smiles": "CC[n+]1cc(C)ccc1/C=C/c1ccc(N(C)C)cc1", "inhibition": "35.4% (active)"},
      {"smiles": "COc1cc(N2CCCC2)c(OC)cc1/C=C(/C#N)c1cccc(Br)c1", "inhibition": "40.3% (active)"},
      {"smiles": "O=C(O)CC(c1ccccc1F)N1Cc2ccccc2C1=O", "note": "(stereo not drawn)", "inhibition": "-0.99%"},
      {"smiles": "CCOC(=O)C1CCCN(CCSc2ccc(C)cc2)C1", "note": "(stereo not drawn)", "inhibition": "-0.91%"},
      {"smiles": "CC1(C2CC2)NC(=O)N(CC(=O)N2CCN(c3ccccc3F)CC2)C1=O", "note": "(stereo not drawn)", "inhibition": "-0.85%"},
      {"smiles": "O=C(NCc1ccncc1)C(=O)NCc1ccco1", "inhibition": "-6.34%"},
      {"smiles": "CCC(C)NC(=O)N[C@@H](CCSC)C(=O)O", "note": "(stereo partly drawn)", "inhibition": "-1.26%"},
      {"smiles": "O=C(O)C(c1ccccc1)N1C(=O)/C(=C\\c2ccc(-c3cccc(Cl)c3)o2)SC1=S", "note": "(stereo not drawn)", "inhibition": "93.7% (active)"},
      {"smiles": "O=C(CCC(=O)N1CCCC1)Nc1ccc([N+](=O)[O-])cc1", "inhibition": "-2.97%"},
      {"smiles": "COc1ccc(CCc2nc(-c3cccs3)no2)cc1", "inhibition": "1.58%"},
      {"smiles": "CNS(=O)(=O)c1ccc(N2CCCC2=O)c([N+](=O)[O-])c1", "inhibition": "-1.32%"},
      {"smiles": "CCCSc1nc2[nH]ncc2c(=O)[nH]1", "inhibition": "0.78%"},
      {"smiles": "Nc1c(-c2ccc(F)cc2)cnc2ncnn12", "inhibition": "2.66%"},
      {"smiles": "CN1CCN(CCCNC(=O)c2ccc(/C=C3\\Oc4ccccc4N(Cc4ccc(Cl)cc4)C3=O)cc2)CC1", "inhibition": "119% (active)"},
      {"smiles": "CC(C)C1CC2=C(C(=O)OC(C)(C)O2)C(c2ccc(F)cc2)O1", "note": "(stereo not drawn)", "inhibition": "2.3%"},
      {"smiles": "CC(C)C(=O)Nc1oc(-c2ccccc2)cc1C#N", "inhibition": "5.77%"},
      {"smiles": "CC(Oc1ccccc1)C(=O)Nc1oc(-c2ccco2)c(-c2ccco2)c1C#N", "note": "(stereo not drawn)", "inhibition": "38.5% (active)"},
      {"smiles": "Cc1ccc(N=C2NC(=O)/C(=C/C=C/c3ccco3)S2)cc1C", "inhibition": "51.9% (active)"},
      {"smiles": "CS(=O)(=O)c1ccc2c(c1)SC1=NC(=O)/C(=C/c3ccco3)C(=N)N12", "inhibition": "58.8% (active)"},
      {"smiles": "CC(C)N1CCC(NC(=O)Nc2ccccc2)CC1", "inhibition": "-2.66%"},
      {"smiles": "CC(=O)Nc1ccc(C(=O)NNC(=O)CCCCC(=O)NNC(=O)c2ccc(NC(C)=O)cc2)cc1", "inhibition": "2.24%"},
      {"smiles": "FC(F)(F)c1ccccc1Cc1c(-c2ccccc2)nc2c3ccccc3ccn12", "inhibition": "3.57%"},
      {"smiles": "Cc1cccc(-c2cnc(C(O)c3cc(C)cc(C)c3)[nH]2)c1", "note": "(stereo not drawn)", "inhibition": "-2.61%"},
      {"smiles": "COc1ccc(-n2c(SCC(=O)Nc3sc4c(c3C#N)CCCC4)nnc2-c2ccc(O)cc2)cc1", "inhibition": "50.2% (active)"},
      {"smiles": "O=C(NCc1cccs1)c1ccc(Br)o1", "inhibition": "-0.05%"},
      {"smiles": "CCOC(=O)C1(Cc2cccc(OC)c2)CCN(C(C)CC(C)(C)O)CC1", "note": "(stereo not drawn)", "inhibition": "0.5%"},
      {"smiles": "C/C(=N\\N=C(N)N)c1ccc(Cl)cc1", "inhibition": "-1.16%"},
      {"smiles": "N#Cc1cc([N+](=O)[O-])ccc1Oc1cccc(/C=N/NC(=O)c2ccc(Cl)cc2)c1", "inhibition": "1.22%"},
      {"smiles": "CCCN(CC1CC1)C(=S)NC(=O)c1ccccc1Br", "inhibition": "-6.61%"},
      {"smiles": "CCOC(=O)N1CCN(S(=O)(=O)N2CCCC(C(=O)NCCCN3CCC(C)CC3)C2)CC1", "note": "(stereo not drawn)", "inhibition": "2.45%"},
      {"smiles": "COC(=O)c1cc(NC(=O)CC2C(=O)NCCN2C(=O)c2ccc(F)cc2)cc(C(=O)OC)c1", "note": "(stereo not drawn)", "inhibition": "0.24%"},
      {"smiles": "CCCCC(c1nnnn1CS(=O)(=O)c1ccc(C)cc1)N1CCC(C(N)=O)CC1", "note": "(stereo not drawn)", "inhibition": "-2.76%"},
      {"smiles": "Cc1cc2nc(-c3ccc(F)cc3)c(Cc3ccsc3)n2c(C)c1Br", "inhibition": "-4.07%"},
      {"smiles": "Cc1ccc(-c2ccc(CN3C(C)C(=O)N(Cc4cn(CCC5OCCCO5)nn4)CCS3(=O)=O)cc2)cc1", "note": "(stereo not drawn)", "inhibition": "0.07%"},
      {"smiles": "COc1ccc(Cc2nnc(SCC(=O)N(c3ccccc3)C(C)C)n(N)c2=O)cc1", "inhibition": "2.75%"},
      {"smiles": "COc1cc(CN(C)Cc2nc3cc(C(F)(F)F)ccc3c(=O)[nH]2)ccc1OC(F)F", "inhibition": "5.3%"}
    ]}
  ]
}
